Experimental data from article PMC11383987 (bioRxiv, 2024).
Substitutions are numbered along the chain they refer to.

Assays:
PIN8 Y150A = target: T1, PIN8 Y150A (Arabidopsis thaliana, UniProt Q9LFP6, Y150A); test: SSM electrophysiology peak current response, PIN8 Y150A proteoliposomes; type: biochemical; conditions: for Imax: PIN8 Y150A
T1 sequence (Q9LFP6 1-367 Y150A): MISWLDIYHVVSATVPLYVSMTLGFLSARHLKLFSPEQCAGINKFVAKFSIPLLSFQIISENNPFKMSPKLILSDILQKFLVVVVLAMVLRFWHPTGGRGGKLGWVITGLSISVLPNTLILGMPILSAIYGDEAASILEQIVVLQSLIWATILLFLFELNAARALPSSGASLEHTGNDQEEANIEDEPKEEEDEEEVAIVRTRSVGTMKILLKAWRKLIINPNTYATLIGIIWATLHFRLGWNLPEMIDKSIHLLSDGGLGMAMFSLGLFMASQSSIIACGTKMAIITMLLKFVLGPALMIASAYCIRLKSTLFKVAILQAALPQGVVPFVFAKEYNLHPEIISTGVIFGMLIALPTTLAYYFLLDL

PIN8 N223A = target: T2, PIN8 N223A (Arabidopsis thaliana, UniProt Q9LFP6, N223A); test: SSM electrophysiology peak current response, PIN8 N223A proteoliposomes; type: biochemical; conditions: for effect of N223A mutation on affinity/binding: PIN8 N223A vs WT
T2 sequence (Q9LFP6 1-367 N223A): T1 sequence (Q9LFP6 1-367 Y150A) with A150Y, N223A

PIN8 N117A = target: T3, PIN8 N117A (Arabidopsis thaliana, UniProt Q9LFP6, N117A); test: SSM electrophysiology peak current response, PIN8 N117A proteoliposomes; type: biochemical; conditions: 100 μM or 2 mM substrate, relative to WT
T3 sequence (Q9LFP6 1-367 N117A): T1 sequence (Q9LFP6 1-367 Y150A) with N117A, A150Y
Procedure, shortened: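 The N117A point mutant of PIN8 was made by site-directed mutagenesis. It was reconstituted in proteoliposomes in Ca2+-free Ringer pH 7.4 and immobilised on SSM sensors. Peak currents were recorded after a single solution exchange to 100 μM or 2 mM substrate and expressed relative to wild type. Mean ± s.e.m., n = 3 sensors; one-way ANOVA.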

PIN8 [1] = target: T4, PIN8 (Arabidopsis thaliana, UniProt Q9LFP6); test: Xenopus oocyte efflux assay, PIN8; type: cell-based; conditions: PIN8 in oocytes, NPA-sensitive, internal concentration 1 µM
T4 sequence (Q9LFP6 1-367): T1 sequence (Q9LFP6 1-367 Y150A) with A150Y
Procedure, shortened: (§1)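 Xenopus oocytes received 150 ng PIN8 or PIN3 cRNA; PIN3 was given with or without 75 ng PID kinase cRNA. [3H]-IAA or [3H]-2,4-D was injected to an internal 1 µM, ± 10 μM NPA internally. Residual radioactivity per oocyte was counted by scintillation over a time course (10 oocytes per point) and set against the initial 100%. %/min rates came from linear regression; each replicate used a different female.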

A. thaliana PIN3 = test: Xenopus oocyte efflux assay, PIN3 with PID kinase; type: cell-based, Arabidopsis thaliana; conditions: PIN3 with PID kinase in oocytes, NPA-sensitive, internal concentration 1 µM
Procedure, shortened: as §1

[2] = system: A. thaliana stem segments (wild type and pin1 mutants); test: Arabidopsis stem segment transport assay; design: species or system Arabidopsis thaliana
Procedure, shortened: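 Stem sections (2 cm) were cut above the rosette of 5-week-old Col-0 or pin1 plants. They were inverted into buffer (500 pM IAA, 1% sucrose, 5 mM MES pH 5.5) ± 100 μM NPA for 2 h. They were then moved to buffer with 417 nM [3H]-IAA or [3H]-2,4-D ± NPA for 2 h. Three 5 mm segments were dissected and counted by liquid scintillation.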

PIN8 [3] = target: T4, PIN8; test: KD of substrate binding by competition with NPA binding current; conditions: KD relative to IAA
Procedure, shortened: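 Purified PIN8 (LMNG) was reconstituted at LPR 10 into soy polar lipid/POPC liposomes in Ca2+-free Ringer pH 7.4 and adsorbed on SSM sensors. Current from 100 µM NPA was recorded with test compound at 0–1000 µM in both activating and non-activating solutions (3 s single exchange). KD was taken as the half-maximal point of a one-site fit of peak current inhibition. n = 3 sensors, 3 technical replicates each.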

PIN8 [4] = target: T4, PIN8; conditions: read-out: KD of IAA binding by PIN8, previously described; cited from earlier work

## O=C(O)COc1ccc(Cl)cc1Cl [2,4-D, 2,4-dichlorophenoxyacetic acid]
PIN8 Y150A
  EC50: 684 ± 256 µM
  Imax: 5 ± 1 nA
PIN8 N223A
  effect of N223A mutation on affinity/binding: completely abolishes binding
PIN8 N117A
  current response with N117A mutation: abolishes the current response
PIN8 [1]
  2,4-D export transport rate relative to that determined for IAA: about half
A. thaliana PIN3
  2,4-D export rate relative to the IAA transport rate: about half
[2]; pin1 mutant stem segments
  transport in pin1 mutants: completely abolished
[2]; wildtype plants, stem segments
  transport lower than IAA transport: about 20 fold

## O=C(O)COc1ccc(Cl)cc1 [4-CPA, 4-chlorophenoxyacetic acid]
PIN8 Y150A
  EC50: 2620 ± 263 µM
  Imax: 5 ± 0.4 nA
PIN8 N223A
  effect of N223A mutation on affinity/binding: completely abolishes binding
PIN8 N117A
  current response with N117A mutation: abolishes the current response
PIN8 [3]
  affinity lower compared to IAA: ~ 8 fold

## O=C(O)Cc1c[nH]c2ccccc12 [IAA, indole-3-acetic acid]
PIN8 Y150A
  EC50: 1210 ± 298 µM
  Imax: 4 ± 0.3 nA
PIN8 N223A; PIN8 N223A
  Imax: 2 ± 0.8 nA
PIN8 N223A
  effect of N223A mutation on affinity/binding: reduces affinity for IAA only slightly
PIN8 [4]
  Kd: 40 ± 15 µM
